The record followed here is ChEMBL document CHEMBL1177719 (J Med Chem, 2010).

The source made the active and inactive calls. No cut-off for these calls is given here.

As a reminder, the IC50 is the concentration that inhibits the measured activity by half.

For one data set, the system named is MCF7. Put plainly: Cellular uptake in human MCF7 cells assessed per millions cells at 50 uM after 24 hrs by LC/MS/MS analysis. Conditions: mcf7, 24 h. It is filed as ADME, cell-based.
In another data set the test system is HL-60. Put plainly: Cell cycle arrest in human HL60 cells assessed as accumulation at sub-G1 phase at 34 uM after 24 hrs by flow cytometry. In kind it is functional. The essentials: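 HL-60 cells (2 × 10⁵/well) exposed to samples for 24 h, then stained with NIM-DAPI nuclear isolation medium. Read by flow cytometry under UV excitation; percentage of cells in subG₁ taken from the DNA histogram.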
(A flow cytometer gives signals particle by particle.)

Data set [1] has as its target T1, Prostaglandin G/H synthase 2 (Homo sapiens, UniProt P35354).
T1 sequence (P35354 whole entry): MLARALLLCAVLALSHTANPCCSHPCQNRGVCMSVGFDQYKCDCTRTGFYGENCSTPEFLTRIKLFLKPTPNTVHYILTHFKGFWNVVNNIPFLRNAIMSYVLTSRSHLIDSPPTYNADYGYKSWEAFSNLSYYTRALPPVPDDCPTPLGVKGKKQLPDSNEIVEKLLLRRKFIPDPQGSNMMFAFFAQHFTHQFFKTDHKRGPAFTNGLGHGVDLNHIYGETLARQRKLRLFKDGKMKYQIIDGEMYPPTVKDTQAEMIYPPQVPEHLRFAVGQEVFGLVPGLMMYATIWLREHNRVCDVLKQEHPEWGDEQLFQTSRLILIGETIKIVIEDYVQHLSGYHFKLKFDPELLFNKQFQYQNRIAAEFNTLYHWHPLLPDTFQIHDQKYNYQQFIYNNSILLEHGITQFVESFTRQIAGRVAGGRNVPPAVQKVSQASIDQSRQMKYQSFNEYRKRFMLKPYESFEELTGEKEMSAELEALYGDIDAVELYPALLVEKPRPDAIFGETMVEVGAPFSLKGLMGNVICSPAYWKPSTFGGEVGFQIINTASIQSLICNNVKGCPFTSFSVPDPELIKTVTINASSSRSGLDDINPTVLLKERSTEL
In words: Inhibition of human recombinant COX2 assessed as PGE2 production after 10 mins by ELISA.

A short description of data set [2]: Inhibition of TNF-alpha-induced NF-kappaB activity expressed in HEK293 cells after 48 hrs by luciferase reporter gene assay. It is filed as cell-based. Conditions: HEK293, 48 h. Background: A reporter such as luciferase makes a cellular process visible.
The next data set has as its system RAW264.7. Put plainly: Inhibition of LPS-induced iNOS expression in mouse RAW264.7 cells at 34 uM treated 15 mins before LPS challenge measured after 18 hrs by Western blotting. In kind it is functional, cell-based. The essentials: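 RAW 264.7 cells pretreated 15 min with compound (34 μM), then LPS 1 μg/mL for 18 h. Lysates (30 μg protein) run on 8% SDS-PAGE and transferred to PVDF. Blocked in 5% milk/TBST, probed for iNOS and COX-2 with HRP secondary, ECL detection, β-actin internal control. Band density relative to LPS-treated control; duplicate experiments.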

Data set [3] is described as follows: Chemical stability assessed as degradation after 24 hrs by LC/MS/MS analysis. In kind it is physicochemical. The essentials:
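Compound held 24 h at 37 °C in RPMI 1640 culture medium, the medium used for the MCF7 uptake work; remaining amount sampled at 0, 12 and 24 h as % of starting level; three runs.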

Data set [4] can be described thus: Antioxidant activity assessed as DPPH scavenging activity after 30 mins. It is filed as functional. (In general: DPPH is a stable violet radical that fades when it is reduced.)

For `O=S(=O)([O-])Oc1cc(/C=C/c2ccc(O)cc2)cc(OS(=O)(=O)[O-])c1.[K+].[K+]`, the Drug uptake result in the data set on MCF7 is “Active”.
In the case of `O=S(=O)([O-])Oc1ccc(/C=C/c2cc(O)cc(O)c2)cc1.[K+]`, the Activity with HL-60 is recorded as 2.22%. Further, the IC50 in data set [1] amounted to 8.95 µM; in data set [2] it was 18.2 µM. The inhibition result in the data set with RAW264.7 is “Active”. Further, the Stability entry in data set [3] is “Stable”.
With `O=S(=O)([O-])Oc1cc(O)cc(/C=C/c2ccc(O)cc2)c1.[K+]`, the results for the IC50 in data set [1] and in data set [4] were 7.53 µM and 219 µM, respectively. For the same molecule, in the data set with RAW264.7, the inhibition entry was “Active”.
